Results: ChEMBL document CHEMBL4304771, “Design, synthesis and biological activity of N-(2-phenoxy)ethyl imidazo[1,2-a]pyridine-3-carboxamides as new antitubercular agents” (Eur J Med Chem, 2019)
Converted amounts (≈) assume the structure as drawn.

Legend:
[1] = tested on: Mycobacterium tuberculosis; assay: Antitubercular activity against multidrug resistant Mycobacterium tuberculosis isolate 11168 assessed as parasite growth inhibition measured after 7 days incubation by microplate alamar blue assay; type: functional; conditions: isolate 11168, 168 h
Method in brief: (§1)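 Strains grown to late log phase in 7H9 with 0.2% glycerol, 0.05% Tween 80 and 10% ADC. Cells washed, resuspended in PBS, filtered (8 µm) and frozen at -80 °C. Two-fold compound dilutions, 2 × 10⁵ CFU per well, 37 °C for 7 days. Tween 80 and Alamar blue then added for 16-24 h; fluorescence read at ex 530/em 590 nm. MIC = lowest concentration giving ≥90% fluorescence reduction versus mean of bacterium-only controls.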

[2] = tested on: Mycobacterium tuberculosis; assay: Antitubercular activity against multidrug resistant Mycobacterium tuberculosis isolate 9160 assessed as parasite growth inhibition measured after 7 days incubation by microplate alamar blue assay; type: functional; conditions: isolate 9160, 168 h; method in brief: as §1

| SMILES | MIC [1] | MIC [2] |
| --- | --- | --- |
| CCc1nc2ccc(Br)cn2c1C(=O)NCCOc1ccc(N2CCC(C(F)(F)F)CC2)cc1 | < 0.016 µg/mL | 0.13 µg/mL (≈ 0.241 µM) |
| CCc1nc2ccc(Cl)cn2c1C(=O)NCCOc1ccc(Br)cc1 | 0.063 µg/mL (≈ 0.149 µM) | 0.311 µg/mL (≈ 0.736 µM) |
| COc1ccc(OCCNC(=O)c2c(C3CC3)nc3ccc(C)cn23)cc1 | < 0.016 µg/mL | 0.429 µg/mL (≈ 1.17 µM) |
| CCc1nc2ccc(Cl)cn2c1C(=O)NCCOc1ccc(Cl)cc1 | 0.25 µg/mL (≈ 0.661 µM) | 1 µg/mL (≈ 2.64 µM) |
| COc1ccc2nc(C)c(C(=O)NCCOc3ccc(N4CCC(C(F)(F)F)CC4)cc3)n2c1 | < 0.016 µg/mL | 0.111 µg/mL (≈ 0.233 µM) |
| CCc1nc2ccc(Br)cn2c1C(=O)NCCOc1ccc(N2CC3CCCCC3C2)cc1 (stereo unspecified) | < 0.016 µg/mL | 0.032 µg/mL (≈ 0.0626 µM) |
| CCc1nc2ccc(Br)cn2c1C(=O)NCCOc1ccc(N2CCCCC2)cc1 | < 0.016 µg/mL | < 0.016 µg/mL |
| CCc1nc2ccc(C)cn2c1C(=O)NCCOc1ccc(OC)cc1 | < 0.016 µg/mL | 0.394 µg/mL (≈ 1.11 µM) |
| CCc1nc2ccc(Cl)cn2c1C(=O)NCCOc1ccc(N(C)C)cc1 | < 0.016 µg/mL | 0.225 µg/mL (≈ 0.582 µM) |
| CCc1nc2ccc(Cl)cn2c1C(=O)NCCOc1ccc(N2CCN(c3ccc(F)cc3)CC2)cc1 | < 0.016 µg/mL | 0.016 µg/mL (≈ 0.0306 µM) |
| COc1ccc2nc(C)c(C(=O)NCCOc3ccc(N4CC5CCCCC5C4)cc3)n2c1 (stereo unspecified) | < 0.016 µg/mL | < 0.016 µg/mL |
| CCc1nc2ccc(Br)cn2c1C(=O)NCCOc1ccc(Br)cc1 | 0.125 µg/mL (≈ 0.268 µM) | 0.449 µg/mL (≈ 0.961 µM) |
| CCc1nc2ccc(C)cn2c1C(=O)NCCOc1ccc(N2CC3CCCCC3C2)cc1 (stereo unspecified) | < 0.016 µg/mL | 0.024 µg/mL (≈ 0.0537 µM) |
| COc1ccc2nc(C)c(C(=O)NCCOc3ccc(Br)cc3)n2c1 | 0.125 µg/mL (≈ 0.309 µM) | 0.5 µg/mL (≈ 1.24 µM) |
| NNC(=O)c1ccncc1 [ISONIAZID] | > 40 µg/mL | > 40 µg/mL |
| O=c1nc(N2CCN(CC3CCCCC3)CC2)sc2c([N+](=O)[O-])cc(C(F)(F)F)cc12 [MACOZINONE] | 0.116 µg/mL (≈ 0.254 µM) | 0.232 µg/mL (≈ 0.508 µM) |
| CO[C@H]1/C=C/O[C@@]2(C)Oc3c(C)c(O)c4c(O)c(c(/C=N/N5CCN(C)CC5)c(O)c4c3C2=O)NC(=O)/C(C)=C\C=C\[C@H](C)[C@H](O)[C@@H](C)[C@@H](O)[C@@H](C)[C@H](OC(C)=O)[C@@H]1C [RIFAMPIN] | 36.9 µg/mL (≈ 44.8 µM) | 38.6 µg/mL (≈ 47 µM) |
| CCc1nc2ccc(Cl)cn2c1C(=O)NCc1ccc(N2CCC(c3ccc(OC(F)(F)F)cc3)CC2)cc1 [TELACEBEC] | < 0.016 µg/mL | 0.057 µg/mL (≈ 0.102 µM) |
